Data taken from ChEMBL document CHEMBL1268907, “Synthesis and evaluation of benzoxazole derivatives as 5-lipoxygenase inhibitors” (Bioorg Med Chem, 2010).
Blank lines part the entries; values can stand above or below the molecule they belong to. The source made the active and inactive calls. The rule behind the calls is not given here.

Legend:
[1] = target: T1, Polyunsaturated fatty acid 5-lipoxygenase (Mus musculus, UniProt P48999); assay: Inhibition of 5-lipoxygenase in BALB/c mouse BMMC assessed as LTC4 release after 20 mins by enzyme immunoassay
T1 sequence (P48999 whole entry): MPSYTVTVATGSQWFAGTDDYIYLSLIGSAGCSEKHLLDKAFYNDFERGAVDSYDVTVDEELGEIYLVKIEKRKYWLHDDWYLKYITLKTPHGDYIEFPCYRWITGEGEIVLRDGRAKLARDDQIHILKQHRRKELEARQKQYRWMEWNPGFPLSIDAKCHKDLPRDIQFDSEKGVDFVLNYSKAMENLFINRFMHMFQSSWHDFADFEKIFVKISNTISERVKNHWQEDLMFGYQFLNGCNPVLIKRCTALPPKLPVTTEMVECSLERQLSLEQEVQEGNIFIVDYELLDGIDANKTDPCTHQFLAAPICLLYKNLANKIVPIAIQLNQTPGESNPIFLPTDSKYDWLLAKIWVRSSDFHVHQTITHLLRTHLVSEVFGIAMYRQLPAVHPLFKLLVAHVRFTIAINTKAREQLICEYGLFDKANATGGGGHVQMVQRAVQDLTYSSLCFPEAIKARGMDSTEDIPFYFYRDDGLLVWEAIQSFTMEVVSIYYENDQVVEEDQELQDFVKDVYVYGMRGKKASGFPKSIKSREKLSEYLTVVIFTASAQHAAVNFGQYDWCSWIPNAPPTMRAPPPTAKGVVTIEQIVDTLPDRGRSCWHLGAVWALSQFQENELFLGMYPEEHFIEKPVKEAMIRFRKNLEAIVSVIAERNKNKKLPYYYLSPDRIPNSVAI
Procedure, shortened: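 Bone marrow mast cells from male Balb/c mice, cultured up to 4 weeks in enriched RPMI + 10% FBS + IL-3 (2 ng/mL); >98% purity by toluidine blue staining. Cells at 1×10^6/mL pre-incubated with compound in DMSO (final <0.5%) for 30 min at 37 °C, then stimulated with SCF 100 ng/mL for 20 min. Supernatant LTC4 measured by EIA in triplicate; % reduction calculated.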

Mus musculus [2] = assay: Antiasthamatic activity against ovalbumin-induced airway hyperresponsiveness mouse model assessed as reduction of eosinophils infiltration at 30 mg/kg, po measured 48 hrs after ovalbumin challenge; type: functional, organism-based; design: dose 30 mg/kg
Procedure, shortened: (§1)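 Mice sensitized i.p. with OVA/alum on days 0 and 11 and challenged with 1% OVA aerosol on days 19–21 and 25. Oral dosing at 30 mg/kg. Lungs taken 48 h after last challenge, fixed 24 h in 10% neutral-buffered formalin, paraffin-embedded, cut at 4 µm and H&E stained. Peribronchial/perivascular infiltration scored 0–3 blind by two independent investigators.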

Mus musculus [3] = assay: Antiasthamatic activity against ovalbumin-induced airway hyperresponsiveness mouse model assessed as reduction of mononuclear cells infiltration at 30 mg/kg, po measured 48 hrs after ovalbumin challenge; type: functional, organism-based; design: dose 30 mg/kg; procedure, shortened: as §1
Mus musculus [4] = assay: Antiasthamatic activity against ovalbumin-induced airway hyperresponsiveness mouse model assessed as reduction of plasma IgE level at 30 mg/kg, po measured 48 hrs after ovalbumin challenge (reference value: 41.82 +/- 10.57 ng/ml); type: functional
Mus musculus [5] = assay: Antiasthamatic activity against ovalbumin-induced airway hyperresponsiveness mouse model assessed as reduction of bronchoalveolar lavage fluid IL-5 level at 30 mg/kg, po measured 48 hrs after ovalbumin challenge; type: functional, Lung
Procedure, shortened: (§2)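 OVA sensitization i.p. (20 µg OVA with 2 mg aluminum hydroxide in PBS pH 7.4, days 0 and 11), then airway challenge with 1% OVA aerosol for 20 min on days 19, 20, 21 and 25. Compound given orally at 30 mg/kg. BALF collected 48 h after last challenge by three 0.5 mL ice-cold PBS lavages and centrifuged. IL-4, IL-5 and IL-13 measured by mouse ELISA (detection limit 250 pg/mL). n = 5–6 per group, mean ± SEM.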

Mus musculus [6] = assay: Antiasthamatic activity against ovalbumin-induced airway hyperresponsiveness mouse model assessed as reduction of increase in penh value at 30 mg/kg, po administered 24 hrs after last ovalbumin challenge measured after 24 hrs by plethysmography; type: functional, organism-based; design: dose 30 mg/kg
Procedure, shortened: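 OVA/alum-sensitized mice (i.p., days 0 and 11) challenged with 1% OVA aerosol, given 30 mg/kg orally. 24 h after final aerosol, whole-body plethysmography was run: PBS aerosol, then methacholine 12.5, 25 and 50 mg/mL for 3 min each, with 5 min recording per step. Peak Penh at each dose expressed as % of basal PBS Penh.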

Mus musculus [7] = assay: Antiasthamatic activity against ovalbumin-induced airway hyperresponsiveness mouse model assessed as reduction of bronchoalveolar lavage fluid IL-13 level at 30 mg/kg, po measured 48 hrs after ovalbumin challenge; type: functional, Lung; procedure, shortened: as §2
Mus musculus [8] = assay: Antiasthamatic activity against ovalbumin-induced airway hyperresponsiveness mouse model assessed as reduction of bronchoalveolar lavage fluid IL-4 level at 30 mg/kg, po measured 48 hrs after ovalbumin challenge; type: functional, Lung; procedure, shortened: as §2

IC50 [1]: 2.03 µM
Compound: COc1ccc2oc(Nc3cccc(Br)c3)nc2c1

IC50 [1]: 7.31 µM
Compound: CSc1ccc(Nc2nc3cc(C)ccc3o2)cc1

Compound: CCc1ccc(Nc2nc3cc(Cl)ccc3o2)cc1
Activity (Mus musculus [2]): Active | Activity (Mus musculus [3]): Active | Activity (Mus musculus [4]): 25.44 ng/mL | Activity (Mus musculus [5]): 110.91 ng/mL | Activity (Mus musculus [6]): Active | Activity (Mus musculus [7]): 71.91 ng/mL | Activity (Mus musculus [8]): 163.49 ng/mL

IC50 [1]: 0.12 µM
Compound: CCc1ccc(Nc2nc3cc(C)ccc3o2)cc1
Activity (Mus musculus [2]): Active | Activity (Mus musculus [3]): Active | Activity (Mus musculus [4]): 19.21 ng/mL | Activity (Mus musculus [5]): 116.92 ng/mL | Activity (Mus musculus [6]): Active | Activity (Mus musculus [7]): 64.3 ng/mL | Activity (Mus musculus [8]): 198.34 ng/mL

IC50 [1]: 2.64 µM
Compound: COc1ccc2oc(Nc3ccc(C(C)C)cc3)nc2c1

IC50 [1]: 5.66 µM
Compound: CCc1ccccc1Nc1nc2cc(C)ccc2o1

IC50 [1]: 2.77 µM
Compound: COc1ccc2oc(Nc3ccc(SC)cc3)nc2c1

IC50 [1]: 6.83 µM
Compound: COc1cccc(Nc2nc3cc(C)ccc3o2)c1

IC50 [1]: 4.6 µM
Compound: Cc1ccc2oc(Nc3ccccc3)nc2c1

IC50 [1]: 7.88 µM
Compound: COc1ccc2oc(Nc3ccccc3)nc2c1

IC50 [1]: 4.5 µM
Compound: Clc1ccc2oc(Nc3ccccc3)nc2c1
